# Measured values: ChEMBL document CHEMBL3994593, “Diterpenoids of the Cassane Type from Caesalpinia decapetala” (J Nat Prod, 2016)
# Assays:
# Assay type in all cases: functional, cell-based
# A2780 = assay: Cytotoxicity against human A2780 cells assessed as reduction in cell viability after 48 hrs by MTT assay; details: A2780, 48 h
# Method in brief: (§1)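 Cells grown in RPMI 1640 with 10% FBS, penicillin/streptomycin, at 37 °C, 5% CO2. Seeded at 5000 cells/well, compounds added after 24 h, then 48 h incubation; MTT formazan read at 570 nm. Five concentrations (50, 25, 10, 2.5, 1 μM), 0.5% DMSO final, triplicate experiments; IC50 as mean ± SEM. Gemcitabine and cisplatin as positive controls.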
# T-cell = assay: Cytotoxicity against ConA-stimulated Balb/c mouse T cells assessed as reduction in cell viability after 48 hrs by MTT assay
# Method in brief: (§2)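 Splenocytes from three male Balb/c mice (4−6 weeks); T and B cells enriched on nylon-wool column, stimulated with 5 μg/mL ConA (T) or 10 μg/mL LPS (B). Then handled as the tumor-cell MTT assay: 48 h exposure, 570 nm read, five concentrations 1–50 μM, 0.5% DMSO final, triplicate. Cyclosporin A and mycophenolate mofetil as positive controls.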
# B16 = assay: Cytotoxicity against mouse B16 cells assessed as reduction in cell viability after 48 hrs by MTT assay; details: B16, 48 h; method in brief: as §1
# B-cell = assay: Cytotoxicity against LPS-stimulated Balb/c mouse B cells assessed as reduction in cell viability after 48 hrs by MTT assay; method in brief: as §2
# Panc02 = assay: Cytotoxicity against mouse Panc02 cells assessed as reduction in cell viability after 48 hrs by MTT assay; details: Panc02, 48 h; method in brief: as §1
# SW1990 = assay: Cytotoxicity against human SW1990 cells assessed as reduction in cell viability after 48 hrs by MTT assay; details: SW1990, 48 h; method in brief: as §1
# HepG2 = assay: Cytotoxicity against human HepG2 cells assessed as reduction in cell viability after 48 hrs by MTT assay; details: HepG2, 48 h; method in brief: as §1
smiles,measurement,setting,value
COC(=O)[C@]1(C)CCC[C@]23C(O)O[C@H](C[C@H]4[C@@H](C)c5ccoc5C[C@@H]42)[C@H]31 (some centres not stated),IC50,A2780,> 10 µM
same,IC50,T-cell,> 10 µM
same,IC50,B16,> 10 µM
same,IC50,B-cell,> 10 µM
same,IC50,Panc02,> 10 µM
COC(=O)[C@@]1(C)[C@@H]2CC[C@@H]3[C@@H]4[C@@H](OC[C@@]42CC[C@@H]1O)c1occc1[C@@H]3C,IC50,A2780,> 10 µM
same,IC50,T-cell,> 10 µM
same,IC50,B16,> 10 µM
same,IC50,SW1990,2.9 to 8.9 µM
same,IC50,B-cell,> 10 µM
same,IC50,Panc02,> 10 µM
COC(=O)[C@]1(C)[C@@H](O)CC[C@@]23C(=O)O[C@H]4c5occc5[C@H](C)[C@H](CC[C@@H]12)[C@H]43,IC50,A2780,> 10 µM
same,IC50,T-cell,> 10 µM
same,IC50,B16,> 10 µM
same,IC50,SW1990,2.9 to 8.9 µM
same,IC50,B-cell,> 10 µM
same,IC50,Panc02,> 10 µM
COC(=O)[C@]1(C)CCC[C@]23CO[C@H]4c5occc5[C@H](C)[C@@H]([C@H]42)[C@@H](OC(C)=O)C[C@H]31,IC50,A2780,> 10 µM
same,IC50,T-cell,> 10 µM
same,IC50,B16,> 10 µM
same,IC50,B-cell,> 10 µM
same,IC50,Panc02,> 10 µM
COC(=O)[C@]1(C)CCC[C@@]2(COC(C)=O)[C@H]1[C@H](O)C[C@H]1[C@@H](C)C3=CC(=O)O[C@]3(OC)C[C@@H]12,IC50,A2780,> 10 µM
same,IC50,T-cell,> 10 µM
same,IC50,B16,> 10 µM
same,IC50,B-cell,> 10 µM
same,IC50,Panc02,> 10 µM
COC(=O)[C@]1(C)CCC[C@@]2(COC(C)=O)[C@H]1[C@H](O)C[C@H]1[C@@H](C)c3ccoc3C[C@@H]12,IC50,A2780,> 10 µM
same,IC50,HepG2,3.9 µM
same,IC50,T-cell,> 10 µM
same,IC50,B16,> 10 µM
same,IC50,SW1990,2.9 to 8.9 µM
same,IC50,B-cell,> 10 µM
same,IC50,Panc02,> 10 µM
C=C1CC[C@@H]2[C@](C)(CCC[C@]2(C)C(=O)O)[C@H]1CC(=O)/C(C)=C/CO,IC50,A2780,> 10 µM
same,IC50,T-cell,> 10 µM
same,IC50,B16,> 10 µM
same,IC50,B-cell,> 10 µM
same,IC50,Panc02,> 10 µM
COC(=O)[C@]1(C)[C@@H](OC(C)=O)CC[C@@]23C(=O)O[C@H]4c5occc5[C@H](C)[C@H](CC[C@@H]12)[C@H]43,IC50,A2780,> 10 µM
same,IC50,T-cell,> 10 µM
same,IC50,B16,> 10 µM
same,IC50,B-cell,> 10 µM
same,IC50,Panc02,> 10 µM
COC(=O)[C@]1(C)[C@@H](OC(C)=O)CC[C@@]23CO[C@H]4c5occc5[C@H](C)[C@H](CC[C@H]21)[C@H]43,IC50,A2780,> 10 µM
same,IC50,T-cell,> 10 µM
same,IC50,B16,> 10 µM
same,IC50,B-cell,> 10 µM
same,IC50,Panc02,> 10 µM
COC(=O)[C@]1(C)CCC[C@]23CO[C@H]4c5occc5[C@H](C)[C@@H]([C@H]42)[C@@H](O)C[C@H]31,IC50,A2780,> 10 µM
same,IC50,T-cell,> 10 µM
same,IC50,B16,> 10 µM
same,IC50,SW1990,2.9 to 8.9 µM
same,IC50,B-cell,> 10 µM
same,IC50,Panc02,> 10 µM
COC(=O)[C@@]1(C)[C@@H](OC(C)=O)CC[C@]2(C(=O)O)[C@H]3Cc4occc4[C@H](C)[C@@H]3CC[C@@H]12,IC50,A2780,> 10 µM
same,IC50,T-cell,> 10 µM
same,IC50,B16,> 10 µM
same,IC50,B-cell,> 10 µM
same,IC50,Panc02,> 10 µM
COC(=O)[C@]1(C)CCC[C@]2(COC(C)=O)c3cc4occc4c(C)c3C[C@@H](OC(C)=O)[C@H]21,IC50,A2780,> 10 µM
same,IC50,T-cell,> 10 µM
same,IC50,B16,> 10 µM
same,IC50,SW1990,2.9 to 8.9 µM
same,IC50,B-cell,> 10 µM
same,IC50,Panc02,> 10 µM
C=C1CC[C@@H]2[C@](C)(CCC[C@]2(C)C(=O)O)[C@H]1/C=C/C(C)=O,IC50,A2780,> 10 µM
same,IC50,T-cell,> 10 µM
same,IC50,B16,> 10 µM
same,IC50,B-cell,> 10 µM
same,IC50,Panc02,> 10 µM
Nc1ccn([C@@H]2O[C@H](CO)[C@@H](O)C2(F)F)c(=O)n1 [GEMCITABINE],IC50,SW1990,2.3 µM
